The results in this text go back to ChEMBL document CHEMBL1629614, “Inhibition of methionyl-tRNA synthetase by REP8839 and effects of resistance mutations on enzyme activity” (Antimicrob Agents Chemother, 2009).

For data set [1], the system named is C=C(F)c1sc(CNCCCNc2cc(=O)c3ccccc3[nH]2)c(C)c1Br. As to the kind of experiment: Activity of Bacillus stearothermophilus MetRS by ATP:PPi exchange assay in presence of methionine. The note with it: Geobacillus stearothermophilus.
Data set [2] has the same test system. As to the kind of experiment: Activity of Bacillus stearothermophilus MetRS by ATP:PPi exchange assay in presence of ATP. The note with it: Geobacillus stearothermophilus.
In data set [3] the test system is Staphylococcus aureus. As to the kind of experiment: Activity of Staphylococcus aureus MetRS by ATP:PPi exchange assay in presence of ATP. A digest of the protocol: (§1)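 Purified S. aureus MetRS (wild type or mutant; E. coli-expressed, ammonium sulfate cut, anion exchange) at 30 nM. ATP:PPi exchange at 30°C in 100 mM Tris-HCl pH 8.0, 5–10 mM Mg acetate, 80 mM KCl, 2.5 mM DTT, [32P]PPi plus cold PPi equal to ATP. Quenched with EDTA over 1–10 min, PEI-cellulose TLC, phosphorimager. Initial velocities versus varied ATP or methionine fit to Michaelis-Menten.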

The species named for data set [4] is Homo sapiens. Kind of data set: Activity of human mitochondrial MetRS by ATP:PPi exchange assay in presence of ATP.
In data set [5] the test system is Staphylococcus aureus. Kind of data set: Activity of […] by scintillation proximity assay in presence of tRNA.
Data set [6] deals with Streptococcus pneumoniae. As to the kind of experiment: Activity of Streptococcus pneumoniae MetRS1 by ATP:PPi exchange assay in presence of methionine.
The test system of data set [7] is Escherichia coli. As to the kind of experiment: Activity of Escherichia coli MetRS by ATP:PPi exchange assay in presence of methionine.
The test system of data set [8] is Escherichia coli. Kind of data set: Activity of Escherichia coli MetRS by ATP:PPi exchange assay in presence of ATP.
Data set [9] deals with Staphylococcus aureus. Kind of data set: Ratio of Kcat to Km for Staphylococcus aureus MetRS in presence of methionine.
Data set [10] concerns Staphylococcus aureus. As to the kind of experiment: Ratio of Kcat to Km for Staphylococcus aureus MetRS in presence of tRNA.
The species entered for data set [11] is Homo sapiens. Kind of data set: Activity of human mitochondrial MetRS by ATP:PPi exchange assay in presence of methionine.
Data set [12] deals with Staphylococcus aureus. Kind of data set: Activity of Staphylococcus aureus MetRS by ATP:PPi exchange assay in presence of methionine. The method in brief: as §1
In data set [13] the test system is Staphylococcus aureus. As to the kind of experiment: Ratio of Kcat to Km for Staphylococcus aureus MetRS in presence of ATP. A digest of the protocol: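 Purified recombinant S. aureus MetRS (30 nM) was assayed by ATP:PPi exchange at 30°C in Tris pH 8.0 with Mg acetate, KCl and DTT. [32P]PPi was matched to ATP, and ATP or methionine was varied. Time points from 1 to 10 min were quenched with EDTA, separated by PEI-cellulose TLC and read by phosphorimager. Initial rates were fitted to Michaelis-Menten.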

The test system of data set [14] is Streptococcus pneumoniae. As to the kind of experiment: Activity of Streptococcus pneumoniae MetRS1 by ATP:PPi exchange assay in presence of ATP.

Chain of Methionine--tRNA ligase (Geobacillus stearothermophilus), P23920 (P23920 whole entry): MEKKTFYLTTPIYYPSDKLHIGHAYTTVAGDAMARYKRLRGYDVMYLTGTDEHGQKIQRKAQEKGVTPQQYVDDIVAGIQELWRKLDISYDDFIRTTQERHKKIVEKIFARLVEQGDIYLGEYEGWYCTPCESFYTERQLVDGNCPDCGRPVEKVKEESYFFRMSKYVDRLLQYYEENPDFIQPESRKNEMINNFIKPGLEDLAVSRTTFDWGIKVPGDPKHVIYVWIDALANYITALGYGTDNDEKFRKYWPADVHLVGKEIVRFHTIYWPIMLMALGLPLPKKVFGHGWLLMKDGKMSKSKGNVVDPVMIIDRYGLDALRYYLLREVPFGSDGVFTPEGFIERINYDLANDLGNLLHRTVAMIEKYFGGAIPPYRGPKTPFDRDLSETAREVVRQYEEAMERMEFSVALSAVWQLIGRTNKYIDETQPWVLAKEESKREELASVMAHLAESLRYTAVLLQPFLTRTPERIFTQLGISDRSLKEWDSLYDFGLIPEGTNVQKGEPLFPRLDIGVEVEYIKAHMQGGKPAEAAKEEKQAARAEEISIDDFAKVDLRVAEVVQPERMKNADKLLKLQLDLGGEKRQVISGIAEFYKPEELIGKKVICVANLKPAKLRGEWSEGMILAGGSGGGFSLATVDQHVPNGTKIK

As to “Methionine--tRNA ligase (Geobacillus stearothermophilus), P23920”, the Michaelis-Menten constant (Km) (usually the concentration of substrate that gives half-maximal velocity) in [1] came to 6 µM; in [2], 1 µM.

As for `C=C(F)c1sc(CNCCCNc2cc(=O)c3ccccc3[nH]2)c(C)c1Br`, the Michaelis constant (Km) was 500 µM in [3]; 85 µM in [4]; 1 µM in data set [5]; 53 µM in data set [6]; 20 µM in data set [7]; 20 µM in data set [8]. Also, the Michaelis constant (Km) was determined as 20 µM in data set [11], 100 µM in data set [12] and 514 µM in [14]. For the same compound, the catalytic constant (kcat) (as a rule, the number of substrate molecules converted per active site and unit of time at saturation) in data set [5] is 0.49 s⁻¹. Besides, the kcat/Km (as a rule, the turnover number divided by the Michaelis constant) was 250000 M⁻¹ s⁻¹ in data set [9], 490000 M⁻¹ s⁻¹ in data set [10] and 50000 M⁻¹ s⁻¹ in [13].
